Each structure is given as a SMILES string. Active and inactive are the calls of the source. The calls are words filed in the database; no cut-off is given here.

The first assay addresses T1, Cysteinyl leukotriene receptor 1 (Cavia porcellus, UniProt Q2NNR5).
T1 sequence (Q2NNR5 whole entry): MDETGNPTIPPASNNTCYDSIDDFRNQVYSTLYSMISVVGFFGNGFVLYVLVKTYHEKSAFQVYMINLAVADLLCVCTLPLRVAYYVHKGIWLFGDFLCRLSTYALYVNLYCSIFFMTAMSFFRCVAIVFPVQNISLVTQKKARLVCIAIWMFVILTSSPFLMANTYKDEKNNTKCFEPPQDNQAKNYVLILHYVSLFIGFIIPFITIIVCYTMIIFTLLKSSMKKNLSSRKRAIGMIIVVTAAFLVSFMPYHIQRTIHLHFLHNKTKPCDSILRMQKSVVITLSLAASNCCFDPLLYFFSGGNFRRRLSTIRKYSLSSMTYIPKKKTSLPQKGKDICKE
The experiment in a line: Dissociation constant was determined against Cysteinyl leukotriene D4 receptor of guinea pig lung membranes using radioligand binding assays. The class given is tissue-based.
Settings: not given
`O=C(O)c1cc(=O)c2cc(OCCCN3CCC(=C(c4ccccc4)c4ccccc4)CC3)ccc2o1` displayed a Kd of 4.27 µM.
Compound `O=c1cc(C2N=NN=N2)oc2cc(OCCCN3CCC(=C(c4ccccc4)c4ccccc4)CC3)ccc12` displayed a Kd of 2.34 µM.

The species entered for the next assay is Cavia porcellus. The experiment in a line: Compound was evaluated for antihistaminic activity against isolated guinea pig ileum; Not active. Format: functional.
Settings: not given
A digest of the protocol: (§1)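 Isolated guinea pig ileum segment (about 2 cm) in an organ bath of Krebs buffer at 37 °C, bubbled with 95% O2–5% CO2. Three cumulative histamine dose-response curves were run first, starting at 10 nM. After washing, the strip was exposed to compound for 30 min and the curve repeated. KB was derived by Cheng–Prusoff. Means ± SD of ≥3 independent experiments.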
For `CCCc1c(OCC(O)COc2ccc3c(=O)cc(C(=O)O)oc3c2CCC)ccc(C(C)=O)c1O` (stereo unspecified) [FPL-55712], the Kb entry was “inactive”.

In a further assay the target is T2, Histamine H1 receptor (Cavia porcellus, UniProt P31389). Description: Dissociation constant was determined against H1 receptor of guinea pig lung membranes using radioligand binding assays.
T2 sequence (P31389 whole entry): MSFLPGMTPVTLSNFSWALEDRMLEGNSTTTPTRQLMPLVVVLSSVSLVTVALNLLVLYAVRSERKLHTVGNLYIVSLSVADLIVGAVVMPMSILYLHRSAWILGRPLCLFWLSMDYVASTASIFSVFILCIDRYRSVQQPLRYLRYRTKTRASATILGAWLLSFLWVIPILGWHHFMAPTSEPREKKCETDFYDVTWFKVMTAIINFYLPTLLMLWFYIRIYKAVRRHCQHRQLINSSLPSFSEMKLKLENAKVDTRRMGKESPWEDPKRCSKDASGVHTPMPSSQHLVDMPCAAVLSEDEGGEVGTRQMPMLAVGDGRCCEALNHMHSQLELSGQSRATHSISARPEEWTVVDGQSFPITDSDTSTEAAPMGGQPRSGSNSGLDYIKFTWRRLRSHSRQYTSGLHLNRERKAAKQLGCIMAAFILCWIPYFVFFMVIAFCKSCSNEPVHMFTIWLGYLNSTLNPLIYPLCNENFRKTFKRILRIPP
Settings: not given
The class given is tissue-based. A digest of the protocol: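 Guinea pig lung membranes were incubated with 0.5 nM [3H]mepyramine and compound at 37 °C in 50 mM Na-K phosphate, pH 7.5. Nonspecific binding was defined with (-)-dimethindene. The reaction was stopped with ice-cold buffer, then filtered on GF/C and counted by scintillation. KB by Cheng–Prusoff; means of two independent assays in triplicate.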
In turn, `O=C(O)c1cc(=O)c2cc(OCCCN3CCC(=C(c4ccccc4)c4ccccc4)CC3)ccc2o1` returned a Kd of 0.00598 µM.

The species entered for the next assay is Cavia porcellus. The experiment in a line: Compound was evaluated for antihistaminic activity against isolated guinea pig ileum. The class given is functional.
Settings: not given
A digest of the protocol: as §1
Take `Cc1ccc(C(OC2CCN(CCCOc3ccc4c(=O)cc(C(=O)O)oc4c3)CC2)c2ccccc2)cc1` (stereo in doubt; 1i): the Kb was determined as 0.0123 µM.
Turning to `Cc1ccc(C(OC2CCN(CCCOc3ccc4c(=O)cc(C(=O)O)oc4c3)CC2)c2ccccc2)cc1` (stereo in doubt; 1j), the Kb stood at 0.00224 µM.

The assay is the same for the next values; noted with them: Cavia porcellus, Ileum.
The compound `O=C(O)c1cc(=O)c2ccc(OCCCN3CCC(OC(c4ccccc4)c4ccccc4)CC3)cc2o1` gave a Kb of 0.00912 µM.
In turn, `O=C(O)c1cc(=O)c2cc(OCCCN3CCC(=C(c4ccccc4)c4ccccc4)CC3)ccc2o1` returned a Kb of 0.00575 µM.
Same read-out and setting: the figure for `O=c1cc(C2N=NN=N2)oc2cc(OCCCN3CCC(C(O)(c4ccccc4)c4ccccc4)CC3)ccc12` is 0.0017 µM.
With `O=c1cc(C2N=NN=N2)oc2cc(OCCCN3CCC(=C(c4ccccc4)c4ccccc4)CC3)ccc12`, the Kb was determined as 0.00363 µM.
On the same count and under the same terms, the figure for `O=C(O)c1cc(=O)c2ccc(OCCCCN3CCC(OC(c4ccccc4)c4ccccc4)CC3)cc2o1` is 0.00708 µM.
Consider `O=C(O)c1cc(=O)c2cc(OCCCN3CCC(C(O)(c4ccccc4)c4ccccc4)CC3)ccc2o1`, for which the Kb was determined as 0.0038 µM.
Turning to `O=C(O)c1cc(=O)c2ccc(OCCCCCCN3CCC(OC(c4ccccc4)c4ccccc4)CC3)cc2o1`, the Kb is 0.00513 µM.
Consider `O=C(O)c1cc(=O)c2ccc(OCCCN3CCC(=C(c4ccccc4)c4ccccc4)CC3)cc2o1`, for which the Kb came to 0.0162 µM.
Compound `O=C(O)c1cc(=O)c2ccc(OCCCN3CCC(C(O)(c4ccccc4)c4ccccc4)CC3)cc2o1` showed a Kb of 0.00525 µM.
As to `O=C(O)c1cc(=O)c2ccc(OCCCCCN3CCC(OC(c4ccccc4)c4ccccc4)CC3)cc2o1`, the Kb worked out at 0.017 µM.

For the next assay, the species on record is Cavia porcellus. The experiment in a line: Compound was evaluated for inhibition of contraction in guinea pig ileum induced by leukotriene D4 (LTD4).
Settings: not given
Format: functional, organism-based. In outline:
(§2)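 Isolated guinea pig ileum strip in Krebs buffer at 37 °C, continuously bubbled with 95% O2–5% CO2. After washing, the strip was pre-incubated with compound for 30 min before LTD4 challenge. Contraction was induced by LTD4 at 10 nM. The value reported is the antagonist concentration giving 50% of maximal inhibition. Means ± SD of ≥3 independent experiments.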
As to `O=C(O)c1cc(=O)c2ccc(OCCCN3CCC(OC(c4ccccc4)c4ccccc4)CC3)cc2o1`, the IC50 is 1.45 µM.
Turning to `O=C(O)c1cc(=O)c2cc(OCCCN3CCC(=C(c4ccccc4)c4ccccc4)CC3)ccc2o1`, 0.65 µM corresponded to half-maximal inhibition (IC50).
On to `CCCc1c(OCC(O)COc2ccc3c(=O)cc(C(=O)O)oc3c2CCC)ccc(C(C)=O)c1O` (stereo unspecified) [FPL-55712], for which half-maximal inhibition (IC50) was put at 0.12 µM.
Compound `O=c1cc(C2N=NN=N2)oc2cc(OCCCN3CCC(C(O)(c4ccccc4)c4ccccc4)CC3)ccc12` yielded a 50% inhibitory concentration (IC50) of 56.7 µM.
In the case of `O=c1cc(C2N=NN=N2)oc2cc(OCCCN3CCC(=C(c4ccccc4)c4ccccc4)CC3)ccc12`, the half-inhibitory concentration (IC50) was 0.19 µM.
`O=C(O)c1cc(=O)c2ccc(OCCCCN3CCC(OC(c4ccccc4)c4ccccc4)CC3)cc2o1` came in with an IC50 of 9.89 µM.
Regarding `O=C(O)c1cc(=O)c2cc(OCCCN3CCC(C(O)(c4ccccc4)c4ccccc4)CC3)ccc2o1`, the half-inhibitory concentration (IC50) was more than 100 µM.
`O=C(O)c1cc(=O)c2ccc(OCCCCCCN3CCC(OC(c4ccccc4)c4ccccc4)CC3)cc2o1` registered a half-maximal inhibitory concentration (IC50) of 48.2 µM.
`O=C(O)c1cc(=O)c2ccc(OCCCN3CCC(=C(c4ccccc4)c4ccccc4)CC3)cc2o1` showed a half-inhibitory concentration (IC50) of 20.4 µM.
Same read-out and setting: the figure for `O=C(O)c1cc(=O)c2ccc(OCCCN3CCC(C(O)(c4ccccc4)c4ccccc4)CC3)cc2o1` is 22.8 µM; for `O=C(O)c1cc(=O)c2ccc(OCCCCCN3CCC(OC(c4ccccc4)c4ccccc4)CC3)cc2o1` it is 18.3 µM.

The species entered for the next assay is Cavia porcellus. The experiment in a line: Compound was evaluated for inhibition of [3H]LTD4 binding in guinea pig lung membrane fragments.
Settings: not given
For the compound `Cc1ccc(C(OC2CCN(CCCOc3ccc4c(=O)cc(C(=O)O)oc4c3)CC2)c2ccccc2)cc1` (stereo in doubt; 1i), the IC50 was found to be 16.6 µM.
Regarding `Cc1ccc(C(OC2CCN(CCCOc3ccc4c(=O)cc(C(=O)O)oc4c3)CC2)c2ccccc2)cc1` (stereo in doubt; 1j), the 50% inhibitory concentration (IC50) is 212 µM.

The species entered for a further assay is Cavia porcellus. Description: Compound was evaluated for inhibition of contraction in guinea pig ileum induced by leukotriene D4 (LTD4); Not active. Format: functional, organism-based.
Settings: not given
A digest of the protocol:
as §2
As for `CC(C)(C)c1ccc(C(O)CCCN2CCC(C(O)(c3ccccc3)c3ccccc3)CC2)cc1` (stereo unspecified) [TERFENADINE], the concentration for half-maximal inhibition (IC50) result is given as “Not Active”.

Another assay addresses T2, Histamine H1 receptor. Description: dissociation constant was determined against H1 receptor of guinea pig lung membranes using radioligand binding assays.
Settings: not given
The class given is tissue-based. A digest of the protocol: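 Guinea pig lung membranes were incubated with 0.5 nM [3H]mepyramine and compound at 37 °C in 50 mM Na-K phosphate, pH 7.5. Nonspecific binding was defined with (-)-dimethindene. The reaction was stopped with ice-cold buffer, then filtered on GF/C and counted by scintillation. Radioligand KD was 3.30 nM. KB by Cheng–Prusoff; means of two independent assays in triplicate.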
The compound `O=c1cc(C2N=NN=N2)oc2cc(OCCCN3CCC(=C(c4ccccc4)c4ccccc4)CC3)ccc12` yielded a Kd of 0.00589 µM.

The values are drawn from ChEMBL document CHEMBL1128421, “(Piperidinylalkoxy)chromones: novel antihistamines with additional antagonistic activity against leukotriene D4” (J Med Chem, 1995).
